The source made the active and inactive calls. The calls are words filed in the database; no cut-off is given here.
Legend:
[1] = Inhibition of HIV1 Nef (56-206)/SH3 domain of GST-Hck expressed in Escherichia coli BL21 DE3 complex formation at […] after 1 hr by high-mass MALDI TOF analysis
Procedure, shortened: (§1)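 Nef core (56–206) and Hck SH3 were expressed in E. coli BL21 DE3 as GST fusions, thrombin-cleaved and gel-filtered. Nef was preincubated 1 h at rt with compound from DMSO stocks (up to 5 mM stock), then SH3-Hck was added for 1 h at rt. Samples were cross-linked 1 h, mixed with sinapinic acid matrix and analysed by high-mass MALDI-TOF in triplicate. IC50 comes from % complex versus log concentration.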

[2] = Solubility of the compound; type: physicochemical
[3] = Cytotoxicity against african green monkey COS7 cells assessed as cell viability up to 40 uM after 70 hrs; type: cell-based, COS-7; conditions: chlorocebus aethiops, read-out: Activity
[4] = Induction of HIV1 GST-Nef-mVenus proteolysis after 30 mins preincubation measured after 60 mins by cleavage enzyme-cytometric bead array method in presence of HIV1 protease; design: species or system Human immunodeficiency virus 1
Procedure, shortened: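 CE-CBA: a GST-Nef-mVenus reporter is immobilized on anti-GST antibody beads and cleaved by HIV protease. Cleavage is followed as loss of bead fluorescence by flow cytometry. Values are normalized to the DMSO control (0% cleavage) and intrinsic bead fluorescence (100%). Relative EC50 is reported as mean ± SEM of three independent experiments.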

[5] = Inhibition of HIV1 Nef (56-206)/SH3 domain of GST-Hck expressed in Escherichia coli BL21 DE3 complex formation after 1 hr by high-mass MALDI TOF analysis; procedure, shortened: as §1
[6] = system: Protein Nef (Human immunodeficiency virus type 1); test: Decrease in aggregation temperature of HIV1 His-tagged Nef at 10 to 200 uM by thermal protein denaturation assay (reference value: 58.83 +/- 0.25 degC)

inhibition [1]	solubility [2]	EC50 [4]	IC50 [5]	T [6]	SMILES	viability at 70 h [3]
Active	Insoluble	34.3 µM	15.9 µM	–	CC(C)(C)c1ccc(-c2ccc(OCC(=O)Nc3cccc(C(=O)O)c3)cc2)cc1	73%
Active	–	109 µM	> 50 µM	50.3 °C	CC(C)(C)c1ccc(OCC(=O)Nc2cccc(C(=O)O)c2)cc1	86.6%
–	Insoluble	–	–	–	COC(=O)c1cccc(NC(=O)COc2ccc(-c3ccc(C(C)(C)C)cc3)cc2)c1	–
